# Bioassay records deposited in PubChem BioAssay by several laboratories.
# In the library only some 2.5% were active in any assay of this set; here they are far more common.
# bovine MsrA act = activators of bovine methionine sulfoxide reductase A | purified bovine MsrA, absorbance read-out | 360,000 tested, 0.3% active | activation, % at 10.6 µM; in the data active = activation above about 7.5%;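 note: 0% = vehicle and 100% = reference activator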
# NR2E3 ag-1 = human photoreceptor-specific nuclear receptor agonism; AID 602229; 360,000 tested, 0.35% active; inhibition of corepressor binding, % at 3.98 µM; CHO-S Gal4-NCOR/VP16-NR2E3 two-hybrid, luciferase; Q9Y5X4;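 active = inhibition above the mean of all tested compounds plus 3 SD, cut at about 70% in these data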;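 note: 0% = DMSO with NR2E3 transfected cells and 100% = cells lacking NR2E3 construct; higher means lower luciferase signal from less NR2E3 corepressor binding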
# Target sequence (Q9Y5X4 whole entry, looked up, the tested form may be a part): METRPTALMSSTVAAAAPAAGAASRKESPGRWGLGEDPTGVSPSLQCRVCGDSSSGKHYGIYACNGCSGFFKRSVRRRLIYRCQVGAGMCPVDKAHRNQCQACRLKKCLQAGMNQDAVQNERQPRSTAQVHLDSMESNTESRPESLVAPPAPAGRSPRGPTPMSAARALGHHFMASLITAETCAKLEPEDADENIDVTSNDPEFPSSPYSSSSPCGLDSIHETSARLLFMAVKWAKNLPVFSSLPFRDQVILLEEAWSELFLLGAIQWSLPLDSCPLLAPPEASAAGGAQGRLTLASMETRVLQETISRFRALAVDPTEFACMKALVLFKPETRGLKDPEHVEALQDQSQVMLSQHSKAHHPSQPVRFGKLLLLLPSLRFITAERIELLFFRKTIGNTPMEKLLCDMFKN
# NR2E3 ag-2 = activates human photoreceptor nuclear receptor NR2E3; GST-NR2E3/biotin-RetCOR TR-FRET, 1536-well; inhibition of corepressor binding, % at 4.78 µM; 320,000 tested, 0.12% active; AID 2300;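 active = percent inhibition above the cutoff of mean plus 3 SD of all tested compounds, set per screening campaign, cut at about 20% in these data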;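 note: 0% = DMSO wells and 100% = biotin wells as full block of FRET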
#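 Material: NR2E3–RetCOR corepressor complex / Incubation: Compound–protein incubation for 5 h at 4 °C / Dosing: compound at 4.8 µM, single dose / Detection: time-resolved FRET / Benchmarks: high control biotin, low control 0.6% DMSO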
# MsrA inhibitor = inhibits bovine methionine sulfoxide reductase A; inhibition, % at 15.5 µM; purified bovine MsrA, absorbance read-out; 360,000 tested, 0.75% active; in the data active = inhibition above about 4.5%;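 note: 0% = vehicle wells with enzyme and 100% = reference inhibitor wells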
# NadD block = inhibitors of Staphylococcus aureus NadD; purified NadD enzyme, colorimetric absorbance read-out; 360,000 tested, 0.78% active; inhibition, % at 20 µM; in the data active = inhibition above about 26%
# GalR3 antagonist = human GalR3 antagonism; O60755; HEK293 GalR3-CNG cAMP membrane potential fluorescence; galR3 body fused to GalR1 C-terminus; inhibition, % at 3 µM; 360,000 tested, 0.44% active; AID 651719;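 active = inhibition above the screen-wide average plus 3 SD, cut at about 13% in these data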;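 note: forskolin and galanin both at EC90 stimulate the cells; cAMP rise reported by CNG channel membrane potential dye signal; 0% = forskolin plus galanin with DMSO and 100% = forskolin alone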
# NR2E3 ag conf = NR2E3 agonism confirmed in two-hybrid assay; shares compounds with NR2E3 ag-1; CHO-S mammalian two-hybrid NR2E3-NCOR, luciferase luminescence; inhibition, % at 3.98 µM; 2,300 tested, 51% active; AID 624378;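 active = average inhibition above a cutoff equal to the mean inhibition of all tested compounds plus one SD, cut at about 70% in these data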;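 note: 0% = DMSO in NR2E3 cells and 100% = DMSO in cells lacking NR2E3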
# VP16 counter = counter-screen for NR2E3 agonists: GAL4-VP16 reporter inhibitors. 2,300 tested, 29% active. inhibition, % at 3.98 µM. CHO-S GAL4-VP16 luciferase reporter, luminescence. shares compounds with NR2E3 ag-1;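 active = mean inhibition above a cutoff equal to the average over all tested compounds plus one standard deviation, cut at about 70% in these data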;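 note: luciferase from a UAS reporter driven by GAL4-VP16 transactivation; 0% = DMSO with VP16-transfected cells and 100% = DMSO with cells lacking VP16; higher means less reporter light so more repression of VP16 activity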
# NadD conf = NadD (S. aureus) inhibition, single concentration confirmation; shares compounds with NadD block; purified S. aureus NadD, colorimetric enzyme assay; inhibition, % at 20 µM; 2,000 tested, 13% active; AID 624309; in the data active = inhibition mostly above about 42%, no sharp cut-off; inactive = mostly below about 42%
# The depositor's hits bear a star; . = not tested or not shown.
SMILES,bovine MsrA act,NR2E3 ag-1,NR2E3 ag-2,MsrA inhibitor,NadD block,GalR3 antagonist,NR2E3 ag conf,VP16 counter,others
COc1ccc(OC)c(-n2c(O)c(C=Nc3c(C)n(C)n(-c4ccccc4)c3=O)c(=O)[nH]c2=O)c1,-4,-3,4,4,8,-5,.,.,
CCCCCCn1c(=O)c(C(=O)Nc2c(C)n(C)n(-c3ccccc3)c2=O)c(O)c2ccccc21,-2,-7,1,1,32*,1,.,.,NadD conf=7
Cn1cc([N+](=O)[O-])c(C(=O)Nc2ccc3c(C(F)(F)F)cc(=O)oc3c2)n1,-4,6,1,2,-4,1,.,.,
CC1(C)C2([N+](=O)[O-])CN3CC1([N+](=O)[O-])CN(C2)C3c1ccccn1 (centres undefined),-3,9,3,-1,-8,5,.,.,
CCCCn1c(O)c(C(CC)=Nc2cccc(C(=O)O)c2)c(=O)[nH]c1=O,-1,-22,2,0,2,-1,.,.,
COCCNC(=O)c1ccc(N2CC3CC(C2)c2cccc(=O)n2C3)c([N+](=O)[O-])c1 (centres undefined),-4,-12,2,0,-3,3,.,.,
O=c1cccc2n1CC1CC2CN(CC(O)CN2CC3CC(C2)c2cccc(=O)n2C3)C1 (centres undefined),-3,-14,1,0,-3,-10,.,.,
O=C(CNC1CCCCC1)N1CCC2(CC1)OCCO2,-1,13,0,-1,1,-2,.,.,
CCOc1ccc(-c2c(C)n(-c3ccc(OCC)cc3)c3[n+]2CCCCC3)cc1,-1,64,1,-1,-3,19*,97*,60,
O=C1NCN(c2ccccc2)C12CCN(C(c1ccnc3ccccc13)c1nnnn1Cc1ccccc1)CC2 (centres undefined),-5,5,.,0,5,-4,.,.,
Cc1cccc(-n2c(/C=C/c3ccc([N+](=O)[O-])o3)nc3ccccc3c2=O)c1,-4,2,3,-1,9,-1,.,.,
CCCCCn1c(=O)c(C(=O)Nc2ccccc2)c(O)c2ccccc21,0,0,1,0,3,-2,.,.,
CCC(CC)N1CCN(C(=O)Cc2ccccc2)CC1,-4,-10,1,1,-1,-8,.,.,
O=c1[nH]c2ccccc2n1C1CCN(C(c2ccccc2)c2nnnn2-c2ccc3c(c2)OCCO3)CC1 (centres undefined),-1,17,.,0,31*,-8,.,.,NadD conf=9
Cc1ccc(-c2cc(-c3ccccc3)cc(-c3ccccc3)[n+]2-c2ccccc2)cc1,-2,15,2,3,7,-8,.,.,
CCOC(=O)[C@]12Cc3cc(Cl)ccc3[C@H]1N(C)C(=O)c1ccccc12,-2,-18,.,1,9,-5,.,.,
COC1C(OC(=O)c2ccc(C)[nH]2)C(O)C(Oc2ccc3c(O)c(NC(=O)c4ccc(O)c(CC=C(C)C)c4)c(=O)oc3c2Cl)OC1(C)C (centres undefined),-9,81*,2,0,31*,-4,-32,31,NadD conf=50*
CC(=NCc1ccc2c(c1)OCO2)c1c(O)n(-c2ccc(C)cc2)c(=O)[nH]c1=O,-6,8,1,2,-6,-5,.,.,
NN=C(N)N,-4,-32,3,-1,-1,.,.,.,
CC12CC[C@H]3[C@@H](CCC4(O)C[C@H](O)CCC34/C=N/NC(=O)c3ccccc3Cl)C1(O)CCC2C1=CC(=O)OC1 (some centres undefined),-4,-4,-2,1,-4,3,.,.,
CCOC(=O)[C@]12Cc3cc(Cl)ccc3[C@H]1N(C1CCCCC1)C(=O)c1ccccc12,-3,65,.,.,8,.,96*,59,
O=C1NCN(c2ccccc2)C12CCN(C(c1ccccc1)c1nnnn1-c1ccc3c(c1)OCCO3)CC2 (centres undefined),-10,-5,.,1,19,-2,.,.,
CN(C)c1ccc(-[n+]2c(-c3ccccc3)cc(-c3ccccc3)cc2-c2ccccc2)cc1,-14,51,.,1,0,-4,96*,65,
CC(C)CC(NC(=O)CCCNC(=O)CCC(=O)OC1O[C@H]2OC3(C)CC[C@H]4[C@H](C)CCC(C1C)C24OO3)C(=O)O (some centres undefined),-2,94*,-3,-2,0,-9,91*,74*,
COc1ccc(C[C@H]2NC[C@H](O)[C@H]2OC(C)=O)cc1,-7,104*,1,1,-1,1,99*,99*,
SMILES,bovine MsrA act,NR2E3 ag-1,NR2E3 ag-2,MsrA inhibitor,NadD block,GalR3 antagonist,NR2E3 ag conf,VP16 counter,others
CCN(CC)C(=O)c1ccc(NC(=O)Cn2nc(C)c3ccccc3c2=O)cc1,-3,-1,-4,1,-2,-4,.,.,
COc1ccccc1-n1c(O)c(C=NCCCn2ccnc2)c(=O)[nH]c1=O,-1,-20,2,1,3,-4,.,.,
C[C@H]1C[C@@H](C)C(=O)[C@@H]([C@H](O)CC2CC(=O)NC(=O)C2)C1,-7,101*,0,1,-6,-7,100*,94*,
COc1ccc(CCNCc2sccc2C)cc1,-3,5,0,-1,-2,-8,.,.,
O=C1NCN(c2ccccc2)C12CCN(C(c1cccc3ccccc13)c1nnnn1-c1ccc3c(c1)OCCO3)CC2 (centres undefined),-4,-1,.,1,31*,-5,.,.,NadD conf=19
COC(=O)C1=C(c2ccc(OC)c(OC)c2)C[C@@H]2CC[C@H]1N2C(=O)N1CCCC1,0,16,1,-1,4,3,.,.,
COc1ccc(OC)c(/C=N/OC(=O)Nc2ccc(Cl)cc2)c1,0,-30,13,2,-12,-4,.,.,
CC1C(OC(=O)CCC(=O)NC(C)(C)CO)O[C@H]2OC3(C)CC[C@H]4[C@H](C)CCC1C24OO3 (some centres undefined),-1,97*,2,-1,-5,-10,95*,75*,
C=CCC1C(=O)NC(=S)NC1=O,-4,7,3,2,-3,-4,.,.,
Cc1ccc2c(c1Cl)NC(C(=O)O)C1CC(Sc3ccccc3[N+](=O)[O-])C(Cl)C21 (centres undefined),-2,-58,-2,.,36*,.,.,.,NadD conf=31
CCN(CC)CCCOC(=O)C(OC(C)C)(c1ccccc1)c1ccccc1,1,22,0,0,-9,-11,.,.,
Oc1cc(Cl)c(Cl)c(Cl)c1Cl,-4,74*,.,-1,-4,-6,66,75*,
